Source: ChEMBL document CHEMBL4138225, “Development of novel anti-filarial agents using carbamo(dithioperoxo)thioate derivatives” (Eur J Med Chem, 2018)
Values after ≈ are worked out from the molar mass of the structure shown. Active and inactive are the calls of the source. The rule behind the calls is not given here.

Columns and labels:
Setaria cervi [1] = test: Antifilarial activity against Setaria cervi microfilariae after 24 hrs by MTT assay; type: functional
Procedure, shortened: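 Bovine S. cervi microfilariae incubated with compounds (DMSO-dissolved) in RPMI-1640 + 10% FBS, 5% CO2, 24 h. Worms washed in PBS; ~1×10^3 suspended in 0.3 ml MTT 0.25 mg/ml, 37 °C 2 h in dark. Formazan dissolved in DMSO, absorbance at 595 nm. Percent inhibition computed; LC50 fitted; ≥4 repeats, mean ± SE.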

Setaria cervi [2] = test: Antifilarial activity against Setaria cervi microfilariae assessed as reduction in worm movement measured every 6 hrs up to 24 hrs by microscopy; type: functional, organism-based
Procedure, shortened: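 About 1×10^5 S. cervi mf per well in RPMI-1640 with 10% FBS at 5% CO2, given a dose series. Motility checked by microscope every 6 h up to 24 h and scored 4 (highly motile) down to 0 (dead). IC50 and MIC calculated from scores; three experiments in triplicate, mean ± SE.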

Setaria cervi [3] = test: Antifilarial activity against Setaria cervi adult after 24 hrs by MTT assay; type: functional, organism-based
Procedure, shortened: (§1)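 S. cervi mf or adults cultured in RPMI-1640 with 10% FBS, 5% CO2, 24 h with compounds dissolved in DMSO. Worms washed in PBS, ~1×10^3 put in 0.25 mg/ml MTT for 2 h at 37 °C in the dark. Formazan dissolved in DMSO, A595. Percent inhibition computed, LC50 fitted; at least four repeats, mean ± SE.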

Setaria cervi [4] = test: Antifilarial activity against Setaria cervi oocytes after 24 hrs by MTT assay; type: functional, organism-based
Setaria cervi [5] = test: Antifilarial activity against Setaria cervi microfilariae after 3 hrs by trypan blue exclusion assay; type: functional, organism-based
Procedure, shortened: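 After treatment, the culture was mixed and 100 μL holding parasites moved into fresh medium and put back in the CO2 incubator. Viability read by trypan blue staining, dead worms blue. Viability % = live / total microfilariae.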

Setaria cervi [6] = test: Antifilarial activity against Setaria cervi adult after 3 hrs by trypan blue exclusion assay; type: functional, organism-based
Setaria cervi [7] = test: Induction of chromatin condensation in Setaria cervi microfilariae by Hoechst 33342 staining-based […] microscopic analysis; type: functional, organism-based
Procedure, shortened: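 Treated mf washed in PBS (pH 7.2), fixed in paraformaldehyde and stained 5 min with 1 mg/mL Hoechst 33342. Mounted on poly-L-lysine slides and imaged by fluorescence microscopy at […].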

Setaria cervi [8] = test: Antifilarial activity against Setaria cervi microfilaria forms after 24 hrs by MTT assay; type: functional, organism-based; procedure, shortened: as §1
Setaria cervi [9] = test: Antifilarial activity against Setaria cervi microfilariae after 3 hrs
Setaria cervi [10] = test: Induction of reactive oxygen species generation in Setaria cervi microfilariae at 1 to 10 uM by NBT assay; type: functional, organism-based
Procedure, shortened: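 Treated mf or adults pelleted at 7500 rpm, washed in PBS (50 mM, pH 7.0), then incubated in 2% NBT for 2 h at 37 °C. Washed in PBS and methanol, formazan dissolved in 2M KOH/DMSO for 10–15 min at room temperature, absorbance read at 620 nm.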

Row | Compound | LC50 (Setaria cervi [1]) | IC50 (Setaria cervi [2]) | MIC (Setaria cervi [2]) | Activity (Setaria cervi [1]) | Activity (Setaria cervi [3]) | Activity (Setaria cervi [4]) | Activity (Setaria cervi [5]) | Activity (Setaria cervi [6]) | Activity (Setaria cervi [7]) | Activity (Setaria cervi [8]) | IC50 (Setaria cervi [9]) | Activity (Setaria cervi [10])
1 | S=C(SSc1ncccn1)N1CCC(Cc2ccccc2)CC1 | 240 µg/mL (≈ 663 µM) | 59.9 µg/mL (≈ 166 µM) | 20 µg/mL (≈ 55.2 µM) |  |  |  |  |  |  |  |  | 
2 | S=C(SSc1ccccn1)N1CCOCC1 | 191 µg/mL (≈ 700 µM) | 47.7 µg/mL (≈ 175 µM) | 15.9 µg/mL (≈ 58.3 µM) |  |  |  |  |  |  |  |  | 
3 | Cc1ccc(SSC(=S)N2CCCC2)cc1 | 94.3 µg/mL (≈ 350 µM) | 23.6 µg/mL (≈ 87.5 µM) | 7.86 µg/mL (≈ 29.2 µM) |  |  |  |  |  |  |  |  | 
4 | S=C(SSc1cccc2ccccc12)N1CCOCC1 | 88.9 µg/mL (≈ 277 µM) | 22.2 µg/mL (≈ 69.1 µM) | 7.41 µg/mL (≈ 23 µM) |  |  |  |  |  |  |  |  | 
5 | S=C(SSc1ncccn1)N1CCOCC1 | 6.17 µg/mL (≈ 22.6 µM) | 5.5 µg/mL (≈ 20.1 µM) | 0.97 µg/mL (≈ 3.55 µM) | Dose-dependent effect | Dose-dependent effect | Active | Dose-dependent effect | Dose-dependent effect | Active | Active | 5.5 µg/mL (≈ 20.1 µM) | 
6 | COc1ccc(SSC(=S)N2CCCCC2)cc1 | 6.94 µg/mL (≈ 23.2 µM) | 4.61 µg/mL (≈ 15.4 µM) | 2.3 µg/mL (≈ 7.68 µM) | Dose-dependent effect | Dose-dependent effect | Active | Dose-dependent effect | Dose-dependent effect | Active | Active | 4.61 µg/mL (≈ 15.4 µM) | 
7 | S=C(SSc1cccc2ccccc12)N1CCCC1 | 90.3 µg/mL (≈ 296 µM) | 22.6 µg/mL (≈ 73.9 µM) | 7.52 µg/mL (≈ 24.6 µM) |  |  |  |  |  |  |  |  | 
8 | COc1ccc(SSC(=S)N2CCCC2)cc1 | 97 µg/mL (≈ 340 µM) | 24.2 µg/mL (≈ 85 µM) | 8.08 µg/mL (≈ 28.3 µM) |  |  |  |  |  |  |  |  | 
9 | Cc1ccc(SSC(=S)N2CCc3ccccc3C2)cc1 | 128 µg/mL (≈ 388 µM) | 32.1 µg/mL (≈ 96.9 µM) | 10.7 µg/mL (≈ 32.3 µM) |  |  |  |  |  |  |  |  | 
10 | S=C(SSc1cccc2ccccc12)N1CCCCC1 | 6.49 µg/mL (≈ 20.3 µM) | 2.15 µg/mL (≈ 6.73 µM) | 0.583 µg/mL (≈ 1.82 µM) | Dose-dependent effect | Dose-dependent effect | Active | Dose-dependent effect | Dose-dependent effect | Active | Active | 2.15 µg/mL (≈ 6.73 µM) | Active
11 | S=C(SSc1ccccn1)N1CCc2ccccc2C1 | 99.2 µg/mL (≈ 311 µM) | 24.8 µg/mL (≈ 77.8 µM) | 8.26 µg/mL (≈ 25.9 µM) |  |  |  |  |  |  |  |  | 
